These results are taken from PubChem BioAssay.

SMILES strings stand for the structures. Calls of active or inactive are those of the source.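 The calls were made as follows, unless noted: active = visually confirmed hit in the image check and inhibition above 20%; inconclusive = visually confirmed hit but inhibition not above 20%; inactive = no visual hit in the image check.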

The nature of assay [1]: inhibitors of TNFa-induced NFkB p65 translocation, primary screen, imaging, HUVEC, MLSMR starter and 10KST1 sets (AID 438;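 active = inhibition above 20% together with a positive visual image hit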;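 also: compound added about 3h40 before a 20 min TNFalpha stimulation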;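 as to inhibition: signal is the nuclear over cytoplasmic p65 intensity ratio per well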). To be noted: HUVEC TNFa-induced p65 nuclear translocation; cell count: measured here: nuclei count (cytotoxicity indicator), at 2.08 µM; inhibition: at 2 µM, stronger effect = higher value, 0% TNFa-plus-vehicle, 100% no-TNFa wells.
A short description of assay [2]: inhibitors of mutant huntingtin aggregation, primary screen, imaging, exon1htt(103Q)mCFP cells, high-content imaging (AID 483;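 active = visual image review flags a hit and inhibition of aggregation exceeds 20%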;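 also: compound exposure lasted 3 days before fixation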;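 as to nuclei count: percent of the per-plate median nuclei count of sample wells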). To be noted: exon1htt(103Q)mCFP cell line, aggregate imaging, at 2 µM; inhibition of aggregation: stronger effect = higher value; nuclei count: measured here: cell count, toxicity.
Assay [3] in a line: inhibitors of E-selectin induction by TNFa, primary screen, imaging, HUVEC, immunofluorescence, MLSMR starter and 10KST1 sets (AID 487).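 As to inhibition: signal is fraction of cell area covered by stained E-selectin grains.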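 As to nuclei count: 100% = median nuclei count of all wells on the same plate.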 To be noted: HUVEC TNFalpha-induced E-selectin immunofluorescence imaging, at 2 µM; inhibition: stronger effect = higher value; nuclei count: measured here: cell number, toxicity.
The target of assay [4] is Voltage-gated potassium channel subunit beta-2 (Rattus norvegicus) (UniProt P62483). Description: KvBeta enzyme negative modulators, primary screen, biochemical, NADPH fluorescence (AID 622;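 active = fluorescence slope higher than the sample average by over 3 SD, cut at about -0.22 in these data, passing the limit was not always enough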;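 also: slope of raw intensity against log time taken from 70 to 1610 s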). The following applies: recombinant KvBeta, 4-cyanobenzaldehyde reduction, at 10 µM, stronger effect = higher value.
Voltage-gated potassium channel subunit beta-2 (Rattus norvegicus), sequence (P62483 whole entry, looked up): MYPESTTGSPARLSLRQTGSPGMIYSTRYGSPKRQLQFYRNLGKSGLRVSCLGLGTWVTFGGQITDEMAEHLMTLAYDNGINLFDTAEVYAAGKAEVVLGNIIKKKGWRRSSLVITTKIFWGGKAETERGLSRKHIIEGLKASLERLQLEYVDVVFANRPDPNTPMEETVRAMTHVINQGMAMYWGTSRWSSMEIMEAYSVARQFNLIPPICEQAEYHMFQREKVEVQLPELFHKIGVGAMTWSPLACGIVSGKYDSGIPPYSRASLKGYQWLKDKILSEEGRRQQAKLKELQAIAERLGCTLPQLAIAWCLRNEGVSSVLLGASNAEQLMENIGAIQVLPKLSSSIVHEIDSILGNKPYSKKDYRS
The target is the same in assay [5]. The experiment in a line: KvBeta positive modulators, primary screen, biochemical, NADPH fluorescence (AID 623;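 active = NADPH fluorescence slope more negative than the mean of all samples by about 3 SD, 99.7% confidence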;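 also: fluorescence intensity change per second fitted from 20 to 320 s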). To be noted: Recombinant KvBeta, NADPH fluorescence decrease slope, 10 min; at 10 µM; stronger effect = lower value.
The target of assay [6] is Muscarinic acetylcholine receptor M4 (Homo sapiens) (UniProt P08173). The experiment in a line: compounds altering M4/GIRK thallium flux, either direction, primary screen, M4 allosteric agonist project, cell-based, HEK293 M4/GIRK, BTC-AM (AID 625;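 active = fluorescence slope after compound addition differing from the mean of all tested samples at 99.7% confidence, mostly higher but some lower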;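 also: thallium influx through GIRK channels coupled to M4 in HEK293 cells with BTC-AM dye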). The following applies: at 10 µM, actives lie on both sides. A digest of the protocol:
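Material: HEK293 cells with M4 receptor and GIRK channels; Times: cells overnight at 37 °C, BTC-AM loading 1 h, reads 2 min total; Technique: kinetic BTC-AM fluorescence sampled at 1 Hz, 10 s pre-addition baseline; Read-out basis: slope over 15–24 s of trace normalized to starting intensity; Controls: carbachol positive, DMSO negative.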

A short description of assay [7]: inhibitors of Sendai virus-induced IRF3 signaling, primary screen, TLR/RLR signaling modifier project, cell-based, Sendai virus stimulus, luciferase, 10K MLSCN set (AID 602276;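 active = inhibition at or above 50% at 10 µM; inactive = inhibition below 50%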;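 also: firefly luciferase from ISG56 promoter only with Renilla not read in this screen; 0% = Sendai virus plus DMSO and 100% = medium plus DMSO without virus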). To be noted: HEK293 RL24 IRF3 luciferase reporter, at 10 µM, stronger effect = higher value.
Assay [8] can be described thus: inhibitors of poly I:C-induced TLR3 signaling, primary screen, cell-based, poly I:C stimulus, luciferase, 10K MLSCN set (AID 602277;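 active = inhibition of the reporter signal at or above 50%; inactive = inhibition below 50%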). The following applies: HEK293-TLR3 RL24 IRF3 luciferase reporter, at 10 µM, stronger effect = higher value. Background: In a reporter assay the amount or activity of a reporter protein is the signal.

Muscarinic acetylcholine receptor M4 (Homo sapiens), sequence (P08173 whole entry, looked up): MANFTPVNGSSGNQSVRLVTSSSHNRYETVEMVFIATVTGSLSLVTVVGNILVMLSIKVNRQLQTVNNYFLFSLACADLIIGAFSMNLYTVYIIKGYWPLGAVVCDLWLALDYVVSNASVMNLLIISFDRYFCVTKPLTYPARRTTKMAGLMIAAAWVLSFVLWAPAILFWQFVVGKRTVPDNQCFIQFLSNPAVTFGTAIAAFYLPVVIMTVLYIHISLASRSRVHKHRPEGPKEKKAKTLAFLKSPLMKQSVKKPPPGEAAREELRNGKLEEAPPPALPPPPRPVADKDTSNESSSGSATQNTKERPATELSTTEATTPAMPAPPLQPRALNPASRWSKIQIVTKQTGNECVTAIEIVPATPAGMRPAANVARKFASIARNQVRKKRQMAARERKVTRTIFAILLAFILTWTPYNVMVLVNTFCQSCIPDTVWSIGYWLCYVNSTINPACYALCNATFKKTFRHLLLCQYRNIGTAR

Regarding `Cc1ccccc1NC(=O)c1c(F)c(F)c(F)c(F)c1F`, in assay [1], the cell count was found to be 490. The inhibition in assay [1] was -6% (inactive); in assay [3], -102% (inactive); in assay [7] it was 12.8% (inactive); in assay [8], 11.6% (inactive). In addition, the inhibition of aggregation in assay [2] was -11.8% (inactive). For the same molecule, the nuclei count in assay [2] was 98.6%; in assay [3], 135%. The fluorescence slope is -0.565 (inactive) in assay [4] and 0.00407 (inactive) in assay [6]. The NADPH fluorescence slope in assay [5] was -8.2e-05 (inactive).
For the molecule `CCSc1nc2c(c(=O)n1CC)SC(C)C2` (centres undefined), in assay [1], the cell count was 224. Further, the inhibition was 2.8% (inactive) in assay [1], 8.4% (inactive) in assay [3], 7.34% (inactive) in assay [7] and 18.7% (inactive) in assay [8]. Moreover, in assay [2], the inhibition of aggregation is 0.4% (inactive). For the same molecule, the nuclei count in assay [2] is 92.4%; in assay [3] it was 95%. The figures for the fluorescence slope in assay [4] and in assay [6] were -0.401 (inactive) and 0.00651 (inactive), respectively. The NADPH fluorescence slope in assay [5] is -0.000126 (inactive).
Turning to `COc1ccc2oc(C)c(C(=O)Cn3ccnc3)c2c1`, in assay [1], the cell count was 488. Besides, the inhibition in assay [1] is -7.3% (inactive); in assay [3], -16% (inactive); in assay [7], -26.4% (inactive); in assay [8] it was -28.5% (inactive). In assay [2], the inhibition of aggregation was 22.7% (inactive). Moreover, the nuclei count in assay [2] was determined as 54.3%; in assay [3], 108%. In addition, the results for the fluorescence slope in assay [4] and in assay [6] were -0.578 (inactive) and 0.00618 (inactive), respectively. In addition, the NADPH fluorescence slope in assay [5] was -1.5e-05 (inactive).
Take `Cc1ccc(OCC(=O)N2CCN(C(=O)CCC3CCCC3)CC2)cc1`: the cell count in assay [1] was 319. For the same molecule, the inhibition in assay [1] is 0.5% (inactive); in assay [3] it was -1.5% (inactive); in assay [7], 12% (inactive); in assay [8], 11.5% (inactive). Besides, the inhibition of aggregation in assay [2] is -30.7% (inactive). Further, the results for the nuclei count in assay [2] and in assay [3] were 84.9% and 108%, respectively. In addition, the fluorescence slope in assay [4] is -0.242 (inactive); in assay [6], 0.00663 (inactive). Moreover, the NADPH fluorescence slope in assay [5] was -1.9e-05 (inactive).
Regarding `O=C(NC1CCCCC1)C(c1ccco1)N(Cc1cccnc1)C(=O)C1COc2ccccc2O1` (centres undefined), the cell count in assay [1] was 509. Also, the inhibition in assay [1] is -13.1% (inactive); in assay [3] it was -4.6% (inactive); in assay [7], 22.1% (inactive); in assay [8], 35.6% (inactive). For the same molecule, in assay [2], the inhibition of aggregation was -14.5% (inactive). For the same molecule, the nuclei count in assay [2] came out at 111%; in assay [3], 198%. Also, the fluorescence slope is -0.607 (inactive) in assay [4] and 0.00322 (inactive) in assay [6]. In addition, the NADPH fluorescence slope in assay [5] is -1e-05 (inactive).
Regarding `COc1cc(CC(=O)Nc2ncc(C)s2)cc(OC)c1OC`, in assay [1], the cell count was 524. Also, the inhibition is -6.7% (inactive) in assay [1], -68.3% (inactive) in assay [3], 19.3% (inactive) in assay [7] and 18.5% (inactive) in assay [8]. In addition, in assay [2], the inhibition of aggregation was 20.3% (inactive). The nuclei count in assay [2] was 78.3%; in assay [3], 113%. Besides, the fluorescence slope in assay [4] was -0.501 (inactive); in assay [6], 0.00592 (inactive). Besides, in assay [5], the NADPH fluorescence slope was 7.8e-05 (inactive).
Take `C=CCSc1nc2c(c(=O)[nH]c(=O)n2C)n1C(C)C`: the cell count in assay [1] was 309. Besides, the inhibition in assay [1] is -11.3% (inactive); in assay [3] it was 33% (inactive); in assay [7], 2.75% (inactive); in assay [8] it was 14.4% (inactive). For the same molecule, the inhibition of aggregation in assay [2] was -2.8% (inactive). In addition, the nuclei count amounted to 110% in assay [2] and 97.6% in assay [3]. For the same molecule, the fluorescence slope in assay [4] was -0.579 (inactive); in assay [6], 0.00565 (inactive). The NADPH fluorescence slope in assay [5] was 8.7e-06 (inactive).
Turning to `O=C(COc1ccc(S(=O)(=O)N2CCCC2)cc1Cl)NC1CC1`, the cell count in assay [1] worked out at 349. Besides, the inhibition in assay [1] is 5.7% (inactive); in assay [3], 21.6% (inactive); in assay [7], 15.4% (inactive); in assay [8] it was 16.4% (inactive). Further, the inhibition of aggregation in assay [2] was -1.8% (inactive). For the same molecule, the nuclei count in assay [2] is 58.7%; in assay [3], 98.3%. The values for the fluorescence slope in assay [4] and in assay [6] were -0.232 (inactive) and 0.007 (inactive), respectively. In addition, the NADPH fluorescence slope in assay [5] is -1.9e-05 (inactive).
As for `CN(Cc1cccs1)c1ncnc2sccc12`, the cell count in assay [1] is 549. Moreover, the inhibition in assay [1] is -11.6% (inactive); in assay [3], -38.6% (inactive); in assay [7], 7.29% (inactive); in assay [8], -37.9% (inactive). Further, the inhibition of aggregation in assay [2] was -28.3% (inactive). Moreover, the nuclei count was 101% in assay [2] and 147% in assay [3]. Further, the fluorescence slope in assay [4] was -0.456 (inactive); in assay [6], 0.00479 (inactive). For the same molecule, in assay [5], the NADPH fluorescence slope was 2.8e-05 (inactive).
For the molecule `CCOc1ccc2[nH]c(=O)c(CN(Cc3ccccc3)C(=O)N3CCCC3)cc2c1`, the cell count in assay [1] stood at 497. In addition, the inhibition in assay [1] is -14.1% (inactive); in assay [3], 54.1% (inactive); in assay [7], 10.6% (inactive); in assay [8], 25.9% (inactive). Also, in assay [2], the inhibition of aggregation is 14.8% (inactive). Moreover, the nuclei count in assay [2] was 67.9%; in assay [3], 48.2%. The results for the fluorescence slope in assay [4] and in assay [6] were -0.475 (inactive) and 0.00557 (inactive), respectively. Further, in assay [5], the NADPH fluorescence slope was 6.7e-06 (inactive).
Regarding `CC(C)n1c(=NC(=O)c2ccco2)c(C#N)cc2c(=O)n3ccccc3cc21`, the cell count in assay [1] worked out at 378. The inhibition was 1.7% (inactive) in assay [1], -45.7% (inactive) in assay [3], -23.8% (inactive) in assay [7] and -8.73% (inactive) in assay [8]. In addition, in assay [2], the inhibition of aggregation is -20.7% (inactive). Also, the nuclei count stood at 104% in assay [2] and 112% in assay [3]. The fluorescence slope in assay [4] is -0.576 (inactive); in assay [6], 0.00331 (inactive). The NADPH fluorescence slope in assay [5] is 3.1e-06 (inactive).
As for `C=CCN1C(=O)/C(=C2\SC(N3CCOCC3)=NC2=O)c2cc(Br)ccc21`, in assay [1], the cell count is 418. The inhibition was 3.5% (inactive) in assay [1], -76% (inactive) in assay [3], -11.1% (inactive) in assay [7] and -37.3% (inactive) in assay [8]. The inhibition of aggregation in assay [2] is 22.3% (inactive). The nuclei count was determined as 100% in assay [2] and 86.1% in assay [3]. The fluorescence slope was -0.519 (inactive) in assay [4] and 0.00286 (inactive) in assay [6]. Also, the NADPH fluorescence slope in assay [5] is -8.4e-05 (inactive).
For the molecule `CC(=O)CC(=O)Nc1ccccc1NC(C)=O`, the cell count in assay [1] worked out at 470. The inhibition in assay [1] is 6.5% (inactive); in assay [3] it was -17.4% (inactive); in assay [7], 14.2% (inactive); in assay [8] it was 15% (inactive). Also, the inhibition of aggregation in assay [2] was -2.9% (inactive). In addition, the figures for the nuclei count in assay [2] and in assay [3] were 108% and 110%, respectively. In addition, the fluorescence slope was -0.579 (inactive) in assay [4] and 0.00558 (inactive) in assay [6]. Further, in assay [5], the NADPH fluorescence slope is -2.4e-05 (inactive).
For `CCn1c(=O)n(CC(=O)N(C)Cc2ccccc2)c(=O)c2ccccc21`, the cell count in assay [1] is 684. In addition, the inhibition in assay [1] is -16.4% (inactive); in assay [3] it was 65.6% (active); in assay [7], 11.1% (inactive); in assay [8] it was 10.9% (inactive). The inhibition of aggregation in assay [2] was 3.2% (inactive). Besides, the values for the nuclei count in assay [2] and in assay [3] were 120% and 94.4%, respectively. The fluorescence slope in assay [4] is -0.559 (inactive); in assay [6], 0.00592 (inactive). Moreover, in assay [5], the NADPH fluorescence slope was -2.3e-05 (inactive).

In general, inhibition refers to the drop in the measured response relative to a control, in per cent.
